# Article PMC11622326 (Diabetes, obesity & metabolism, 2024)
# Assays:
# [1] = tested on: DIO mice; test: Efficacy of 5A1MQ in DIO mice: body weight, whole-body composition, food intake; type: in vivo, mouse; settings: for absolute fat mass gain: by study termination, control 4.7 g
# In short: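 Male C57BL/6 mice (~18 weeks) kept on HFD for ≥12 weeks, singly housed, stabilised at ~40–50 g. After handling and 3 days of sham saline SC injections, randomised by baseline body composition (n=8/group). Saline, 10 or 32 mg/kg/day SC once daily at 4–5 PM for 30 days. Weight and food intake measured twice weekly; EchoMRI on days −1, 8, 15, 23, 29. Two-way repeated-measures ANOVA with FDR correction; ANCOVA with body weight covariate; mean ± SEM.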
# [2] = tested on: DIO mice; test: Non-fasted; type: in vivo, mouse
# In short: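 HFD-fed obese male C57BL/6 mice (n=8/group) received saline, 10 or 32 mg/kg/day SC once daily. Tail blood was taken noon–1 PM without fasting on days −7, 0, 7, 14, 21 and 28. Glucose read by test strip; plasma insulin by ELISA. Change expressed from Day 0 baseline.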
# [3] = tested on: DIO mice; test: Oral glucose tolerance test; type: in vivo, mouse; settings: Day 21, high-dose 32 mg/kg/day SC vs control and low-dose
# In short: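 Performed on day 21 in obese HFD mice dosed daily SC (saline, 10 or 32 mg/kg/day). After fed-state bleed, mice fasted 4 h, receiving their treatment at 3 h of fasting. One hour post-dose, 2 g/kg oral glucose bolus. Blood glucose at 0, 15, 30, 60 and 120 min; plasma insulin at 0 and 15 min.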
# [4] = tested on: DIO mice; test: Terminal liver weight, histopathology, F4/80 and liver triglycerides in DIO mice; type: in vivo, mouse
# In short: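 Terminal day-30 livers from obese HFD mice treated daily SC (saline, 10 or 32 mg/kg/day; dosed 1 h pre-sacrifice, 4 h fast). Whole liver weighed. Left-lobe sections flash-frozen for triglyceride assay or formalin-fixed, paraffin-embedded for H&E and F4/80 IHC. Outputs: steatosis, inflammation, ballooning and NAS scores; hepatocyte count; cross-sectional area; F4/80-stained area by image analysis.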
# [5] = tested on: DIO mice; test: Terminal serum chemistry and complete blood count in DIO mice; type: in vivo, mouse
# In short: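 Day-30 cardiac-puncture blood (~700 μL) from obese HFD mice given saline, 10 or 32 mg/kg/day SC daily. Mice were dosed 1 h before CO2 euthanasia after a 4 h fast. 300 μL used for complete blood count; 150 μL for serum chemistry (TG, ALT, AST, ketones, CK, LDH, lipids). Some endpoints analysed by Kruskal-Wallis test.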
# [6] = Acute intravenous dosing plasma PK in mice; type: in vivo, mouse; settings: IV 5 mg/kg
# In short: (§1)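 Male C57BL/6 mice (~8 weeks) fasted ~12 h before dosing; food returned 4 h post-dose. Single dose at 5 mg/kg IV (n=3) or 30 mg/kg PO (n=3). Saphenous cross-sampling at 0.0833 h (IV only), 0.25, 0.5, 1, 2, 4, 8, 12 h (PO only) and 24 h. K2EDTA plasma stored at −70°C, then LC-MS/MS. Mean ± SD.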
# [7] = Acute oral dosing plasma PK in mice; type: in vivo, mouse
# In short: as §1
# [8] = Acute and repeat SC dosing plasma PK in mice; type: in vivo, mouse; settings: for Cmax: plasma
# In short: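 Male C57BL/6 mice (18–20 weeks), non-fasted, on certified chow, group-housed. Acute arm (n=6): single 25 mg/kg SC. Repeat arm (n=12): 25 mg/kg SC once daily for 5 days. Plasma stored at −70°C and assayed by LC-MS/MS. Mean ± SD.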
# [9] = Tissue distribution of 5A1MQ after repeat SC dosing in mice; type: in vivo, mouse
# In short: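 Male C57BL/6 mice (18–20 weeks) given 25 mg/kg SC once daily for 5 days. On day 5, subsets (n=3/timepoint) bled by cardiac puncture at 1, 4 and 8 h post-dose. Epididymal white fat, liver and quadriceps collected terminally and stored at −70°C. Plasma and tissue levels measured by LC-MS/MS; tissue-to-plasma ratios derived.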
# [10] = Terminal liver 5A1MQ concentration in DIO mice; type: in vivo, mouse; settings: high-dose 32 mg/kg/day SC, ~1–2 h post-dosing on Day 30
# In short: (§2)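 On day 30, obese HFD mice were dosed (saline, 10 or 32 mg/kg/day SC) 1 h before euthanasia, fasted 4 h, and killed by CO2. Left liver lobe cut into ~30 mg sections, flash-frozen, and assayed by LC-MS/MS for test compound and 1-MNA. Quantitation limit 1 ng/mL.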
# [11] = tested on: 1-MNA; test: Terminal liver 1-MNA level in DIO mice; type: in vivo, mouse; settings: high-dose 32 mg/kg/day SC, ~1–2 h post-dosing on Day 30
# In short: as §2
# [12] = target: T1, mouse NNMT (Mus musculus, UniProt O55239); test: In vitro biochemical assay against mouse NNMT enzyme
# T1 sequence (O55239 1-264): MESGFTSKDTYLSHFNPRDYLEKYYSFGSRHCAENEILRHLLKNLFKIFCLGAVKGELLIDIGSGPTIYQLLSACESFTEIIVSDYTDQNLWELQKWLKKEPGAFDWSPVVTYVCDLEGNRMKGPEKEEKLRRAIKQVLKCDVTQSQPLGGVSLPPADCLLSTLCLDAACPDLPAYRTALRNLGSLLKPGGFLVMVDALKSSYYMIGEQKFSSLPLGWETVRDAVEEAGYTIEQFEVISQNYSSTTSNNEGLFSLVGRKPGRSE
# [13] = Solubility in aqueous and simulated gastric fluids; type: physicochemical
# [14] = Mouse plasma protein binding; type: in vitro ADME
# [15] = Metabolic stability in cryopreserved mouse hepatocytes; type: in vitro ADME
# [16] = tested on: Cerep panel of major receptors, enzymes, and uptake transporter proteins; test: Cerep off-target panel; settings: 10 μM
# [17] = target: T2, monoamine oxidase-A (MAO-A) (Homo sapiens, UniProt P21397); test: Cerep panel: MAO-A inhibition; type: biochemical; settings: 10 μM
# T2 sequence (P21397 1-527): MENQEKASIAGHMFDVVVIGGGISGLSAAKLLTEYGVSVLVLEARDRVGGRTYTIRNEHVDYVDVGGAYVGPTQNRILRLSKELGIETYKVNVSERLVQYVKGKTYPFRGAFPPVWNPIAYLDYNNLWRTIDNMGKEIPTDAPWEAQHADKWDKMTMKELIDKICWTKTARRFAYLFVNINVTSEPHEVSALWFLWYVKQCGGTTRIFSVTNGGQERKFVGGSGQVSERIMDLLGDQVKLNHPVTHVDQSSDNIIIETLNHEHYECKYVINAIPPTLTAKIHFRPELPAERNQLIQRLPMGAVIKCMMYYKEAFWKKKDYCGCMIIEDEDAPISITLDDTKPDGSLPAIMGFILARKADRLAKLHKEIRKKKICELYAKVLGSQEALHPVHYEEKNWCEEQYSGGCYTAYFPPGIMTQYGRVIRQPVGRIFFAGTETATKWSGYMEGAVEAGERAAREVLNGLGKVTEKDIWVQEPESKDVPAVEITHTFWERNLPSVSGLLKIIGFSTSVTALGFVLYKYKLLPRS
# [18] = statistically significant only at the low dose (p<0.05 vs control)
# [19] = SC 25 mg/kg once-daily for 5 days
# [20] = SC 25 mg/kg single (acute) dose
# [21] = SC 25 mg/kg once-daily x5, 1 h post-dose
# [22] = SC 25 mg/kg once-daily x5, 8 h post-dose
smiles,measurement,setting,value
"C[n+]1cccc2c(N)cccc21 [5A1MQ, 5-amino-1-methylquinolium]",longitudinal lean mass,[1]; 10 and 32 mg/kg/day SC,no significant main treatment effect
same,food intake,"[1]; 10 and 32 mg/kg/day SC, treatment effect",no main effect
same,absolute fat mass gain,[1]; high-dose 32 mg/kg/day SC,1.3 g
same,absolute fat mass gain,[1]; low-dose 10 mg/kg/day SC,4.7 g
same,weekly fed-state blood glucose,[2]; 10 and 32 mg/kg/day SC,did not alter
same,fed-state plasma insulin decrease from baseline (Day 0) to Day 28,"[2]; high-dose 32 mg/kg/day SC, control increased by 112%",9%
same,fed-state plasma insulin increase from baseline (Day 0) to Day 28,"[2]; low-dose 10 mg/kg/day SC, control increased by 112%",46%
same,OGTT circulating glucose levels at 15- and 30-min post-bolus glucose,[3],significantly decreased
same,OGTT plasma insulin at 15 min post-glucose loading,[3]; p<0.0001,suppressed
same,hepatocyte cell count,"[4]; 10 and 32 mg/kg/day SC, p<0.0001",significant main effects of treatment
same,NAFLD activity score (NAS),"[4]; 10 and 32 mg/kg/day SC, p<0.0001 high dose vs control",dose-dependent improvement
same,whole-liver cross-sectional area,"[4]; 10 and 32 mg/kg/day SC, p=0.0015",significant main effects of treatment
same,liver TG levels,"[4]; 10 and 32 mg/kg/day SC, p=0.0169",significantly reduced
same,liver F4/80 signal (macrophage marker),"[4]; high-dose 32 mg/kg/day SC vs control, p<0.05",significantly lowered
same,terminal liver weight,"[4]; high-dose 32 mg/kg/day SC, control average 2.1 g",1.4 g
same,reduction in microvesicular steatosis compared to controls,"[4]; high-dose 32 mg/kg/day SC, p<0.01",73%
same,liver lobular inflammation,[4]; p<0.01 high dose vs control,significantly reduced
same,hepatocellular ballooning,[4]; p<0.05 high dose vs control,significantly reduced
same,decrease in monocytes vs control,"[5]; high-dose 32 mg/kg/day SC, p<0.001",50%
same,decrease in lymphocytes vs control,"[5]; high-dose 32 mg/kg/day SC, p<0.05",31%
same,serum ketone body levels,[5]; p<0.0001 high dose vs control,dose-dependently decreased
same,serum ALT,[5]; p<0.001 high-dose vs control,dose-related decreases
same,serum TG levels,[5]; p<0.01 high-dose vs control,significantly lower
same,serum AST,[5]; p<0.01 low-dose vs control,dose-related decreases
same,total white blood cell count,[5]; p<0.05 high-dose vs control,significantly reduced
same,serum CK,[5]; [18],significantly lowered
same,serum LDH,[5]; [18],significantly lowered
same,plasma clearance,[6],101 mL/min/kg
same,terminal half-life,[6],6.3 h
same,steady-state volume of distribution,[6]; estimated,39 L/kg
same,AUC0-∞,[6]; plasma,825 ng·h/mL
same,Cmax,[6]; plasma,"2,009 ng/mL"
same,Tmax,[7]; PO 30 mg/kg,4 h
same,estimated terminal half-life,[7]; PO 30 mg/kg,14.8 h
same,oral bioavailability,[7]; PO 30 mg/kg vs IV 5 mg/kg,3.5%
same,AUC0-∞,"[7]; PO 30 mg/kg, plasma",224 ng·h/mL
same,Cmax,"[7]; PO 30 mg/kg, plasma",14.5 ng/mL
same,Plasma AUC0-∞,[8]; [19],"4,687 ng*h/mL"
same,Tmax,[8]; [19],~ 15 minutes
same,estimated terminal half-life (T1/2),[8]; [19],12.8 h
same,Cmax,[8]; [19],"5,130 ng/mL"
same,Plasma AUC0-∞,[8]; [20],"7,031 ng*h/mL"
same,estimated terminal half-life (T1/2),[8]; [20],13.3 h
same,Tmax,[8]; SC 25 mg/kg single dose,~ 15 minutes
same,Cmax,[8]; SC 25 mg/kg single dose,"7,010 ng/mL"
same,EWAT-to-plasma ratio,[9]; [21],1.4
same,liver-to-plasma ratio,[9]; [21],0.09
same,mean total exposure level in liver,[9]; [21],83 ng/ng
same,muscle-to-plasma ratio,[9]; [21],2.2
same,EWAT-to-plasma ratio,[9]; [22],31.1
same,liver-to-plasma ratio,[9]; [22],1.4
same,muscle-to-plasma ratio,[9]; [22],17.0
same,liver concentration of 5A1MQ,[10],28.5 ng/g
same,mean reduction in 1-MNA level in the liver relative to controls,[11],39%
same,mouse NNMT IC50,[12],0.078 µg/mL
same,solubility,[13]; phosphate buffered saline,> 100 mg/mL
same,solubility,[13]; simulated gastric fluids,> 10 mg/mL
same,mouse plasma protein binding (Fb),[14],7%
same,clearance,[15],57.9 mL/min/kg
same,half-life (T1/2),[15],< 7 min
same,activity against Cerep panel targets (all except MAO-A),[16],no significant activity
same,inhibition of monoamine oxidase-A (MAO-A),[17],67.4%
